Measured values from the RNAGym collection of RNA variant scans (doi:10.1126/science.aae0568).
Variants at the floor of the assay were thinned out.

B1: tRNA (parent)
chain: GUUCCGUUGGCGUAAUGGUAACGCGUCUCCCUCCUAAGGAGAAGACUGCGGGUUCGAGUCCCGUACGGAACG

Variants of: B1
Test: yeast fitness relative to wild type (ratio to wild type); higher = fitter; tRNA-Arg(CCU), competitive growth, 37 C, YPD
Outline: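 Start and end populations of a pooled competition were compared by 100-nucleotide paired-end sequencing of gene amplicons. The Saccharomyces cerevisiae strains carried tRNA-Arg(CCU) gene variants at the native genomic locus, synthesised with a 3% per-site mutation rate at 69 sites, and competed in YPD at 37°C for 24 hours in six parallel replicates. Darwinian fitness relative to wild type was based on the change in genotype frequencies. Genotypes required ≥ 100 starting reads, and estimates < 0.5 were set to 0.5.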

Row | Variant | yeast fitness
1 | GUUCCGUUGGCGUAAUGGUAACGCGUCUCCCUCCUAAGGAGAAGAAUGCGGGUUCGACUCCCGUACGGAACG [C46A G58C] | 0.874
2 | GUUCCGUUGGCGUAAUGGUAACGCGUCUCCCUCCUAAGGAGAAGACAGUGGGUUCGAGUCCCGUACGGAACG [U47A C49U] | 0.913
3 | GUUCCGUUGGCGUAAUGGUAACGCGUCUCCCUCCUAAGGAGAAGACAGGGGGUUCGAGUCCCGUACGGAACG [U47A C49G] | 0.767
4 | GUUCCGUUGGCGUAAUGGUAACGCGUCUCCCUCCUAAGGAGAAGAUUGCGGGAUCGAGUCCCGUACGGAACG [C46U U53A] | 0.704
5 | GUUCCGUUGGCGUAAUGGUAACGCGUCUCCCUCCUAAGGAGAAGAGUGCGGGUCCGAGUCCAGUACGGAACG [C46G U54C C62A] | ≤ 0.5
6 | GUUCCGUUGGCGUAAUGGUAACGCGUCUCCCUCCUAAGGAGAAGACCGCGGGUUCGAGUCGCGUCCGGAACG [U47C C61G A65C] | ≤ 0.5
7 | GUUCCGUUGGCGUAAUGGUAACGCGUCUCCCUCCUAAGGAGAAGACCGCGGGUUCGCGUCCCGUACGGAACG [U47C A57C] | 0.524
8 | GUUCCGUUGGCGUAAUGGUAACGCGUCUCCCUCCUAAGGAGAAGAGUGCGGGUUUGAGUCCCGUACGGAACG [C46G C55U] | 0.769
9 | GUUCCGUUGGCGUAAUGGUAACGCGUCUCCCUCCUAAGGAGAAGACAGCGGGUUCGAGUCCCGUACGGCACG [U47A A69C] | 0.82
10 | GUUCCGUUGGCGUAAUGGUAACGCGUCUCCCUCCUAAGGAGAAGAGUGCGGGUCCGAGUCCCGUACGGCACG [C46G U54C A69C] | 0.601
11 | GUUCCGUUGGCGUAAUGGUAACGCGUCUCCCUCCUAAGGAGAAGACCGCGGGUUCGAGUGCCGUACGGAACG [U47C C60G] | 0.651
12 | GUUCCGUUGGCGUAAUGGUAACGCGUCUCCCUCCUAAGGAGAAGACCGCGGGUUCGAGUUCCGUACGGAACG [U47C C60U] | 0.722
13 | GUUCCGUUGGCGUAAUGGUAACGCGUCUCCCUCCUAAGGAGAAGAAUGCGGGUUCGAGUCCCGUACGGAUCG [C46A A70U] | 1.04
14 | GUUCCGUUGGCGUAAUGGUAACGCGUCUCCCUCCUAAGGAGAAGAAUGCAGGUUCGAGUCCCGUACGGAACG [C46A G50A] | 0.925
15 | GUUCCGUUGGCGUAAUGGUAACGCGUCUCCCUCCUAAGGAGAAGACAGCGGGUUCGAGUCCCGUGCGGAACG [U47A A65G] | 0.937
16 | GUUCCGUUGGCGUAAUGGUAACGCGUCUCCCUCCUAAGGAGAAGAUUGCGGGUUCAAGUCCCGUACAGAACG [C46U G56A G67A] | 0.686
17 | GUUCCGUUGGCGUAAUGGUAACGCGUCUCCCUCCUAAGGAGAAGACCGCGGGUUCGAGUGCCGUACGGCACG [U47C C60G A69C] | ≤ 0.5
18 | GUUCCGUUGGCGUAAUGGUAACGCGUCUCCCUCCUAAGGAGAAGAUUGCGGGUUCGAGUCCCGUUCGGUACG [C46U A65U A69U] | 0.737
19 | GUUCCGUUGGCGUAAUGGUAACGCGUCUCCCUCCUAAGGAGAAGAUUGCCGGUUCGAGUCCCGUACGGAACG [C46U G50C] | 0.819

Row | Variant | yeast fitness
20 | GUUCCGUUGGCGUAAUGGUAACGCGUCUCCCUCCUAAGGAGAAGAAUGCGGGUCCGAGUCCCGUACGGAACG [C46A U54C] | 0.888
21 | GUUCCGUUGGCGUAAUGGUAACGCGUCUCCCUCCUAAGGAGAAGAGUGCGAAUUCGAGUCCCGUACGGAACG [C46G G51A G52A] | 0.566
22 | GUUCCGUUGGCGUAAUGGUAACGCGUCUCCCUCCUAAGGAGAAGAUUGCGGGUUCGAGUCCCGUAGUGAACG [C46U C66G G67U] | ≤ 0.5
23 | GUUCCGUUGGCGUAAUGGUAACGCGUCUCCCUCCUAAGGAGAAGACAGCGGGCUCGAGUCCCGUACGGAACG [U47A U53C] | 0.7
24 | GUUCCGUUGGCGUAAUGGUAACGCGUCUCCCUCCUAAGGAGAAGAUUGCGGCUUCGUGUCCCGUACGGAACG [C46U G52C A57U] | ≤ 0.5
25 | GUUCCGUUGGCGUAAUGGUAACGCGUCUCCCUCCUAAGGAGAAGACCGCGGGUUCGAGUCCCGUACGGAGCG [U47C A70G] | 1.03
26 | GUUCCGUUGGCGUAAUGGUAACGCGUCUCCCUCCUAAGGAGAAGAAUGCGGGUUCGAGUCCCGUACCGAACG [C46A G67C] | 0.896
27 | GUUCCGUUGGCGUAAUGGUAACGCGUCUCCCUCCUAAGGAGAAGUCUGCGGGUCCGAGUCCCGUACGGAACG [A45U U54C] | 0.886
28 | GUUCCGUUGGCGUAAUGGUAACGCGUCUCCCUCCUAAGGAGAAGAUUGCGGGUUCGAGCCCCGUACGGAACG [C46U U59C] | 1.03
29 | GUUCCGUUGGCGUAAUGGUAACGCGUCUCCCUCCUAAGGAGAAGAUUGCGGGUUCGAGGCCCGUACGGAACG [C46U U59G] | 0.962
30 | GUUCCGUUGGCGUAAUGGUAACGCGUCUCCCUCCUAAGGAGAAGAUUGCGGGUUCGAGUGCGGUACGGAACG [C46U C60G C62G] | ≤ 0.5
31 | GUUCCGUUGGCGUAAUGGUAACGCGUCUCCCUCCUAAGGAGAAGACAGCGGGUUCGGGUCCCGUACGGAACG [U47A A57G] | 0.923
32 | GUUCCGUUGGCGUAAUGGUAACGCGUCUCCCUCCUAAGGAGAAGAUUGCGGGUUCGAGUCCCGUAUGGAACG [C46U C66U] | 1.02
33 | GUUCCGUUGGCGUAAUGGUAACGCGUCUCCCUCCUAAGGAGAAGACAGCGAGUUCGAGUCCCGUACGGGACG [U47A G51A A69G] | ≤ 0.5
34 | GUUCCGUUGGCGUAAUGGUAACGCGUCUCCCUCCUAAGGAGAAGAUUGCGAGUUCGAGUCCCGUACGGAACG [C46U G51A] | 1.02
35 | GUUCCGUUGGCGUAAUGGUAACGCGUCUCCCUCCUAAGGAGAAGAAGGCAGGUUCGAGUCCCGUACGGAACG [C46A U47G G50A] | 0.544
36 | GUUCCGUUGGCGUAAUGGUAACGCGUCUCCCUCCUAAGGAGAAGACCGCGGGUUCGAGUCCCGUGCGGAACG [U47C A65G] | 0.92
37 | GUUCCGUUGGCGUAAUGGUAACGCGUCUCCCUCCUAAGGAGAAGACAACGGGUUCGAGUCCCGUACGGAUCG [U47A G48A A70U] | 0.748
